Ends that are not written are not given here.
Tested on: T7 Express LysY/I^q E. coli
Assay: Induction test: growth
Type: cell-based, Escherichia coli
Conditions: 0.50 mM IPTG, LB with kan, 37 °C, OD600 over nine hours
Method in brief: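 T7 Express LysY/Iq E. coli transformed with 80 ng pETh vector carrying oncocin or a negative control, each separately. After SOC recovery, cells were pelleted and resuspended in LB with 50 µg mL-1 kanamycin. This suspension seeded LB-kanamycin (1:100) containing 0 to 0.50 mM IPTG. Cultures were shaken at 250 rpm at 37 °C for nine hours, with OD600 read every 50 minutes.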

VDKPPYLPRPRPPRRIYNR-NH2 (C-terminus assumed) [oncocin]
growth of oncocin-expressing E. coli upon induction (in words): nearly complete growth inhibition
